Experimental data reported in ChEMBL document CHEMBL1143109, “Discovery of novel orally active ureido NPY Y5 receptor antagonists” (Bioorg Med Chem Lett, 2008).
Active and inactive are the calls of the source. The rule behind the calls is not given here.

Columns and labels:
[1] = Half life in Beagle dog; format: ADME, organism-based, Canis lupus familiaris; conditions: in vivo
[2] = Bioavailability in Beagle dog; format: ADME, organism-based, Canis lupus familiaris; conditions: in vivo
[3] = Inhibition of chloride channel at 10 uM
Method in brief: (§1)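 Counterscreen panel of 60 receptors, enzymes and ion channels; inhibition of binding measured at 10 µM.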

[4] = molecular target: 5-hydroxytryptamine receptor 7 (Homo sapiens) (UniProt P34969); test: Inhibition of 5HT7 receptor at 10 uM; method in brief: as §1
[5] = molecular target: T1, Neuropeptide Y receptor type 5 (Rattus norvegicus) (UniProt Q63634); test: Antagonist activity at rat NPY Y5 receptor expressed in HEK293 cells assessed as inhibition of forskolin-stimulated cAMP production; format: functional, cell-based
T1 sequence (whole entry): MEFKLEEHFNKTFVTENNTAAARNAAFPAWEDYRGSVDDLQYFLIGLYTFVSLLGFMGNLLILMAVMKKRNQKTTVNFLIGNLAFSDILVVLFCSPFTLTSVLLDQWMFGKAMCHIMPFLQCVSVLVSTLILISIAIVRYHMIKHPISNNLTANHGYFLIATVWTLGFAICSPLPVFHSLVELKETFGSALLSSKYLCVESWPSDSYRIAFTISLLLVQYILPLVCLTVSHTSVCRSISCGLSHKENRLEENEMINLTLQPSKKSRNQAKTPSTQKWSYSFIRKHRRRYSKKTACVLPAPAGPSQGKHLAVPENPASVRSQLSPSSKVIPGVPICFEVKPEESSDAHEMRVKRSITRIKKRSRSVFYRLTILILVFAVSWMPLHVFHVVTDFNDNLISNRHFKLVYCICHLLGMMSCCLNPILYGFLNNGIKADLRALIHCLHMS
Method in brief: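 HEK293 cells expressing rat NPY Y5 receptor. Functional antagonism measured as the ability to overcome NPY inhibition of forskolin-stimulated cAMP production; reported as Kb.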

[6] = Ratio of drug level in brain to plasma in po dosed rat; format: ADME, organism-based; conditions: read-out: BPR
[7] = Bioavailability in po dosed rat; format: ADME, organism-based; conditions: in vivo
[8] = molecular target: T2, 5-hydroxytryptamine receptor 2C (Homo sapiens) (UniProt P28335); test: Inhibition of 5HT2C receptor at 10 uM; method in brief: as §1
T2 sequence (whole entry): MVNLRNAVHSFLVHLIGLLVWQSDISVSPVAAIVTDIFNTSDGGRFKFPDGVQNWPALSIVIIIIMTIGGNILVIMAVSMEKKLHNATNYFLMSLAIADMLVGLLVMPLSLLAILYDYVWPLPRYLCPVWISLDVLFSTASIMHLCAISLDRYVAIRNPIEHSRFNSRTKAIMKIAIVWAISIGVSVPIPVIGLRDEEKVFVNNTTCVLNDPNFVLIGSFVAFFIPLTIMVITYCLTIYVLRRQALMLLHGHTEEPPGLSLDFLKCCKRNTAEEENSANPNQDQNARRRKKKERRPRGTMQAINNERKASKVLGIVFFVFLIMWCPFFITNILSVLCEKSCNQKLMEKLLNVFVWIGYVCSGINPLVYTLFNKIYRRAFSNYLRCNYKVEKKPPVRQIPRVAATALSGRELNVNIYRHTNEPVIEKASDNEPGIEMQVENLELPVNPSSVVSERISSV

[9] = molecular target: Sodium-dependent noradrenaline transporter (Homo sapiens) (UniProt P23975); test: Inhibition of norepinephrine transporter at 10 uM; method in brief: as §1
[10] = Inhibition of calcium channel at 10 uM; method in brief: as §1
Rattus norvegicus [11] = test: Reduction in food intake in Sprague-Dawley DIO rat at 10 mg/kg/day, po after 28 days relative to control; format: functional, organism-based
Method in brief: (§2)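 DIO rats weighing 700–800 g at start, n = 12/group, food and water ad libitum. Compound admixed into low fat diet for 28 days; delivered doses (1, 3 or 10 mg/kg/day) calculated from food consumption. Body composition by DEXA scanning, expressed as percent change from day 0 baseline; average plasma levels taken at the 10 mg/kg/day dose.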

Rattus norvegicus [12] = species: Rattus norvegicus; test: Antagonism of galanin-induced food intake in rat; format: functional, organism-based
[13] = molecular target: T3, Neuropeptide Y receptor type 1 (Homo sapiens, UniProt P25929); test: Binding affinity to human NPY Y1 receptor
T3 sequence (P25929 whole entry): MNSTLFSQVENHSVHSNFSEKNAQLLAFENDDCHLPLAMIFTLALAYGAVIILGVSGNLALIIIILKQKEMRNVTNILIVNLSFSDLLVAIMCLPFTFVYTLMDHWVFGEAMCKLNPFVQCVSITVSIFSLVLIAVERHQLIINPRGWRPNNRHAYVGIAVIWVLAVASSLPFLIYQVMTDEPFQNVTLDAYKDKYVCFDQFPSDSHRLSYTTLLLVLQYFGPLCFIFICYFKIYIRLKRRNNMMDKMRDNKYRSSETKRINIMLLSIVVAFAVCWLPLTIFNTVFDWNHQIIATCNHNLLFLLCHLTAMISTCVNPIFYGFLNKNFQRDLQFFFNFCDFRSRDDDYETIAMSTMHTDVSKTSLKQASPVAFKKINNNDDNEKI

Rattus norvegicus [14] = test: Decrease in adipose mass in po dosed Sprague-Dawley DIO rat after 28 days; format: functional, organism-based; method in brief: as §2
Rattus norvegicus [15] = test: Blockade of D-Trp[34]-NPY-induced food intake in po dosed rat; format: functional
Rattus norvegicus [16] = test: Increase in lean body mass in Sprague-Dawley DIO rat at 10 mg/kg/day, po after 28 days; format: functional, organism-based; method in brief: as §2
[17] = molecular target: 5-hydroxytryptamine receptor 5A (Homo sapiens) (UniProt P47898); test: Inhibition of 5HT5A receptor at 10 uM; method in brief: as §1
[18] = Half life in iv dosed rat; format: ADME, organism-based; conditions: in vivo
[19] = molecular target: T4, Neuropeptide Y receptor type 2 (Homo sapiens, UniProt P49146); test: Binding affinity to human NPY Y2 receptor
T4 sequence (P49146 whole entry): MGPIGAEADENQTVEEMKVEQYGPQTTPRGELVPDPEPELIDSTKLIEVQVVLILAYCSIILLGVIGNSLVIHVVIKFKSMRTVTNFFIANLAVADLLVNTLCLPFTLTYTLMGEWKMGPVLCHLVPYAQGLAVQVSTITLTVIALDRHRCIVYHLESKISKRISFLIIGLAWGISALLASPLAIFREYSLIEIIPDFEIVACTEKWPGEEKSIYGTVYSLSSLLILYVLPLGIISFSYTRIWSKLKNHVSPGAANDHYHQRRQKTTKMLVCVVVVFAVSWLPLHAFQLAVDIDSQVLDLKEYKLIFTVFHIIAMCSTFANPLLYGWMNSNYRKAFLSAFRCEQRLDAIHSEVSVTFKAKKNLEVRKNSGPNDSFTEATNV

[20] = molecular target: Neuropeptide Y receptor type 4 (Homo sapiens, UniProt P50391); test: Binding affinity to human NPY Y4 receptor
GABA transporter = test: Inhibition of GABA transporter at 10 uM

Neuropeptide Y receptor type 4, sequence (P50391 whole entry): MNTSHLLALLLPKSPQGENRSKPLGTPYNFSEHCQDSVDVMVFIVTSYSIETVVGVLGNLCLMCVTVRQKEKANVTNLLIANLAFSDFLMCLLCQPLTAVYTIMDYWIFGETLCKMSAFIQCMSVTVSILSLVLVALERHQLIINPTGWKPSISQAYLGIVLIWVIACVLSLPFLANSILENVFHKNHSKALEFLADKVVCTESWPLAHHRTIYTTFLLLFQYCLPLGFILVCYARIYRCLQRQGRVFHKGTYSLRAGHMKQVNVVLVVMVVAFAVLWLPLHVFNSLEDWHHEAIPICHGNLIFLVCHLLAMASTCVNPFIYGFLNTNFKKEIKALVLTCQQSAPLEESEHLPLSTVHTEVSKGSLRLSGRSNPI
5-hydroxytryptamine receptor 7 (Homo sapiens), sequence (P34969 whole entry): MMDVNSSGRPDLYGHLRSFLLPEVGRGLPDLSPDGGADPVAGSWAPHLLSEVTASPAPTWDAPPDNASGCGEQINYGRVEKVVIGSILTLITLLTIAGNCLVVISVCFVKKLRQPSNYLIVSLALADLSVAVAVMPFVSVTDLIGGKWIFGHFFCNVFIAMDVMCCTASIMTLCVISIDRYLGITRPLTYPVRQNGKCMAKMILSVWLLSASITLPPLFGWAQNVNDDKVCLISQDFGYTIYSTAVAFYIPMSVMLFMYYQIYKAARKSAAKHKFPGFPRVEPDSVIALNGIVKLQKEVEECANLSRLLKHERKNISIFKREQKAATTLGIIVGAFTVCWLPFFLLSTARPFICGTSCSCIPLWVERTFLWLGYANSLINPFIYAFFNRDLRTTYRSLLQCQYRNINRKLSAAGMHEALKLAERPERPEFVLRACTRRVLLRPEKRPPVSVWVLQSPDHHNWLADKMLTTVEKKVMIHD
Sodium-dependent noradrenaline transporter (Homo sapiens), sequence (P23975 whole entry): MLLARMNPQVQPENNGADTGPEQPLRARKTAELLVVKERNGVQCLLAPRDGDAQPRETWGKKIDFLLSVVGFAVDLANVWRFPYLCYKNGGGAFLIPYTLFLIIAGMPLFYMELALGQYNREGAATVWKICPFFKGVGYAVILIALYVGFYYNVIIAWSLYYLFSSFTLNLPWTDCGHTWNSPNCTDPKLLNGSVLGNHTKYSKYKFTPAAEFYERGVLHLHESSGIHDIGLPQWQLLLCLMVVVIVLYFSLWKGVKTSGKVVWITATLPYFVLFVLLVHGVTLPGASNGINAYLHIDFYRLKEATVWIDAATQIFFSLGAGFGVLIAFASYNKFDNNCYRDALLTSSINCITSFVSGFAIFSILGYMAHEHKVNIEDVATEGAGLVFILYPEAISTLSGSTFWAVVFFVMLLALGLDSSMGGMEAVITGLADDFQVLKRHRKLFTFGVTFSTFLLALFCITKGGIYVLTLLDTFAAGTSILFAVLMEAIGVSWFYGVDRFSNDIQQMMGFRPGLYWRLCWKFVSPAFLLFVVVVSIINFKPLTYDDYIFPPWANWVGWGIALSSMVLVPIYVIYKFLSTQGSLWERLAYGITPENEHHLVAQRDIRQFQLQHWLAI
5-hydroxytryptamine receptor 5A (Homo sapiens), sequence (P47898 whole entry): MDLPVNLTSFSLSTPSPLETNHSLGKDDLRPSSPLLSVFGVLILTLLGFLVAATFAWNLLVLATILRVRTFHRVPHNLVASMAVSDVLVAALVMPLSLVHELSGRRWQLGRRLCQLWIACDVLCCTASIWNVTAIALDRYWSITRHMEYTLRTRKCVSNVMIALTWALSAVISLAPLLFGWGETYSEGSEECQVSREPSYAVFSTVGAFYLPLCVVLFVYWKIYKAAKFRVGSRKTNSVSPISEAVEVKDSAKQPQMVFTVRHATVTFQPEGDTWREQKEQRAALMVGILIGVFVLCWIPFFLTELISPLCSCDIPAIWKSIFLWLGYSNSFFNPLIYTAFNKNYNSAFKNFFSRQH

For CC(=O)N1CCC(N(C)C(=O)N[C@H]2CC[C@H](c3cc(F)cc(F)c3)CC2)CC1, the half-life [1] was 24 h, the bioavailability [2] was 94% and the inhibition [3] was less than 25%. It also gave an inhibition [4] of less than 10%, a Kb [5] of 0.0027 µM and a Kp [6] of 0.3. It also gave a bioavailability [7] of 100%, an inhibition [8] of less than 10% and an inhibition [9] of less than 10%. The inhibition [10] was less than 25%, the Activity (Rattus norvegicus [11]) was “Dose-dependent effect” and the Activity (Rattus norvegicus [12]) was “inactive”. For the same molecule, the Ki [13] was greater than 10 µM, the Activity (Rattus norvegicus [14]) was “Dose-dependent effect” and the ED50 (Rattus norvegicus [15]) was 2.3 mg/kg. For the same molecule, the Activity (Rattus norvegicus [16]) was “Active”, the inhibition [17] was less than 10% and the half-life [18] was 1.4 h. It also gave a Ki [19] greater than 10 µM, a Ki [20] greater than 10 µM and an inhibition (GABA transporter) of less than 10%.
